Source: ChEMBL document CHEMBL4316593 (Eur J Med Chem, 2019)
Activity calls are given as the source filed them. No cut-off for these calls is given here.

Columns and labels:
[1] = Inhibition of RTK/PI3K/AKT/mTOR signaling in human U87 cells assessed as up regulation of WW domain containing transcription regulator 1 gene expression at cytotoxic IC50 measured after 48 hrs relative to control; format: cell-based; conditions: U-87MG ATCC
[2] = Inhibition of RTK/PI3K/AKT/mTOR signaling in human U87 cells assessed as down regulation of SORT1 gene expression at cytotoxic IC50 measured after 48 hrs relative to control; format: cell-based; conditions: U-87MG ATCC
Summary of the method: (§1)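 Cells were exposed for 48hrs at 37°C in humidified 5% CO₂ to the compound at its previously determined IC₅₀, with Cisplatin at its IC₅₀ and an untreated negative control alongside. Each condition was run in triplicate. RNA was isolated from all samples by the same protocol. Genes were called differentially expressed by DESeq2 at q-value < 0.05 and fold change > 1.5.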

U-87 MG [3] = assay: Induction of DNA damage in human U87 cells assessed as change in PEA15 gene expression at cytotoxic IC50 measured after 48 hrs […] relative to control; format: functional, U-87MG ATCC
Summary of the method: (§2)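 U87 expression profiling. Cells incubated 48hrs at 37°C, 5% CO₂ with the IC₅₀ concentration, alongside a cisplatin and an untreated control, in triplicate. RNA was isolated by one common protocol and profiled. DEGs were called with DESeq2 (q < 0.05, fold change > 1.5) and expressed as fold change versus untreated.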

U-87 MG [4] = assay: Induction of DNA damage in human U87 cells assessed as change in BTG2 gene expression at cytotoxic IC50 measured after 48 hrs […] relative to control; format: functional, U-87MG ATCC; summary of the method: as §2
[5] = Inhibition of RTK/PI3K/AKT/mTOR signaling in human U87 cells assessed as up regulation of zinc finger protein 217 gene expression at cytotoxic IC50 measured after 48 hrs relative to control; format: cell-based; conditions: U-87MG ATCC
U-87 MG [6] = assay: Induction of apoptosis in human U87 cells assessed as change in CAPN2 gene expression at cytotoxic IC50 measured after 48 hrs […] relative to control; format: functional, U-87MG ATCC
Summary of the method: (§3)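 U87 cells grown in MEM with 10% FBS at 37°C, 5% CO2. Cells exposed to IC50 of test compound for 48 hrs, alongside untreated and cisplatin controls, each condition in triplicate. RNA isolated and profiled; differential expression called with DESeq2 (q-value < 0.05, fold change > 1.5), fold change versus untreated.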

U-87 MG [7] = assay: Cell cycle arrest in human U87 cells assessed as change in MCM3 gene expression at cytotoxic IC50 measured after 48 hrs […] relative to control; format: functional, U-87MG ATCC; summary of the method: as §2
[8] = Inhibition of RTK/PI3K/AKT/mTOR signaling in human U87 cells assessed as up regulation of IER3 gene expression at cytotoxic IC50 measured after 48 hrs relative to control; format: cell-based; conditions: U-87MG ATCC; summary of the method: as §1
[9] = Inhibition of RTK/PI3K/AKT/mTOR signaling in human U87 cells assessed as up regulation of solute carrier family 11 member 2 gene expression at cytotoxic IC50 measured after 48 hrs relative to control; format: cell-based; conditions: U-87MG ATCC
[10] = Inhibition of RTK/PI3K/AKT/mTOR signaling in human U87 cells assessed as up regulation of PLD6 gene expression at cytotoxic IC50 measured after 48 hrs relative to control; format: cell-based; conditions: U-87MG ATCC; summary of the method: as §1
U-87 MG [11] = assay: Cytotoxicity against human U87 cells assessed as reduction in cell proliferation measured after 48 hrs by trypan blue dye-based cell counting analysis
U-87 MG [12] = assay: Induction of apoptosis in human U87 cells assessed as apoptotic cells at cytotoxic IC50 measured after 48 hrs by Annexin V-FITC/propidium iodide staining based flow cytometry (reference value: 22.4%); format: functional, U-87MG ATCC
U-87 MG [13] = assay: Induction of apoptosis in human U87 cells assessed as change in CTSV gene expression at cytotoxic IC50 measured after 48 hrs […] relative to control; format: functional, U-87MG ATCC; summary of the method: as §3
[14] = Inhibition of RTK/PI3K/AKT/mTOR signaling in human U87 cells assessed as down regulation of DTL gene expression at cytotoxic IC50 measured after 48 hrs relative to control; format: cell-based; conditions: U-87MG ATCC; summary of the method: as §3
U-87 MG [15] = assay: Induction of DNA damage in human U87 cells assessed as change in BRCA1 gene expression at cytotoxic IC50 measured after 48 hrs […] relative to control; format: functional, U-87MG ATCC; summary of the method: as §2
U-87 MG [16] = assay: Induction of apoptosis in human U87 cells assessed as change in PMAIP1 gene expression at cytotoxic IC50 measured after 48 hrs […] relative to control; format: functional, U-87MG ATCC; summary of the method: as §3
[17] = Inhibition of RTK/PI3K/AKT/mTOR signaling in human U87 cells assessed as down regulation of RFC4 gene expression at cytotoxic IC50 measured after 48 hrs relative to control; format: cell-based; conditions: U-87MG ATCC; summary of the method: as §1
U-87 MG [18] = assay: Cell cycle arrest in human U87 cells assessed as change in CDK1 gene expression at cytotoxic IC50 measured after 48 hrs […] relative to control; format: functional, U-87MG ATCC; summary of the method: as §2
LN-229 [19] = assay: Cell cycle arrest in human LN229 cells assessed as increase in accumulation at G1-phase at cytotoxic IC50 measured after 48 hrs by propidium iodide staining based fluorescence cell imaging analysis; format: functional
Summary of the method: (§4)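 Cell cycle by PI staining. Cells seeded at 1×10^6 and grown overnight at 37°C, 5% CO₂, then exposed for 48hrs at their IC₅₀ concentration, with DMSO and cisplatin controls. Cells were trypsinized, washed in cold PBS and fixed in 70% ethanol at 4°C for 30 min. They were stained with PI in Triton X-100/RNase for 15 min at 37°C and imaged by fluorescence microscopy. Reported as mean ± S.E.M of triplicates.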

[20] = Inhibition of RTK/PI3K/AKT/mTOR signaling in human U87 cells assessed as down regulation of TSPAN33 gene expression at cytotoxic IC50 measured after 48 hrs relative to control; format: cell-based; conditions: U-87MG ATCC; summary of the method: as §1
U-87 MG [21] = assay: Induction of apoptosis in human U87 cells assessed as change in FAS gene expression at cytotoxic IC50 measured after 48 hrs […] relative to control; format: functional, U-87MG ATCC; summary of the method: as §3
U-87 MG [22] = assay: Induction of DNA damage in human U87 cells assessed as change in RPS27L gene expression at cytotoxic IC50 measured after 48 hrs […] relative to control; format: functional, U-87MG ATCC; summary of the method: as §2
U-87 MG [23] = assay: Induction of apoptosis in human U87 cells assessed as change in ACTB gene expression at cytotoxic IC50 measured after 48 hrs […] relative to control; format: functional, U-87MG ATCC; summary of the method: as §3
LN-229 [24] = assay: Cell cycle arrest in human LN229 cells assessed as decrease in accumulation at G2/M-phase at cytotoxic IC50 measured after 48 hrs by propidium iodide staining based fluorescence cell imaging analysis; format: functional; summary of the method: as §4
[25] = Inhibition of RTK/PI3K/AKT/mTOR signaling in human U87 cells assessed as up regulation of TOMM22 gene expression at cytotoxic IC50 measured after 48 hrs relative to control; format: cell-based; conditions: U-87MG ATCC
[26] = Inhibition of RTK/PI3K/AKT/mTOR signaling in human U87 cells assessed as up regulation of Rab acceptor 1 gene expression at cytotoxic IC50 measured after 48 hrs relative to control; format: cell-based; conditions: U-87MG ATCC
Summary of the method: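 U87 cells were exposed for 48 hrs at 37°C under 5% CO₂, with cisplatin and untreated controls, all in triplicate. RNA was isolated by the same protocol for every sample and expression profiled from mapped reads. Differential expression against untreated cells was called in DESeq2 (q-value < 0.05, fold change > 1.5).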

[27] = Inhibition of RTK/PI3K/AKT/mTOR signaling in human U87 cells assessed as down regulation of FAM222A gene expression at cytotoxic IC50 measured after 48 hrs relative to control; format: cell-based; conditions: U-87MG ATCC; summary of the method: as §3

For `CC(=O)C(=NNc1ccccc1C#N)C(C)=O`, the log2FC [1] was 0.981, the log2FC [2] was -0.801 and the “fold change (FC)” value (U-87 MG [3]) was -1.195. The “fold change (FC)” value (U-87 MG [4]) was 2.177, the log2FC [5] was 1.37 and the log2FC (U-87 MG [6]) was -1.189. The “fold change (FC)” value (U-87 MG [7]) was 1.427, the log2FC [8] was 0.384 and the log2FC [9] was 1.18. The log2FC [10] was 1.77, the IC50 (U-87 MG [11]) was 107 µM and the Activity (U-87 MG [12]) was 68.7%. For the same compound, the log2FC (U-87 MG [13]) was 1.986, the log2FC [14] was -1.56 and the “fold change (FC)” value (U-87 MG [15]) was 2.408. For the same compound, the log2FC (U-87 MG [16]) was 1.102, the log2FC [17] was -1 and the “fold change (FC)” value (U-87 MG [18]) was 1.569. The Activity (LN-229 [19]) was “Active”, the log2FC [20] was -0.666 and the log2FC (U-87 MG [21]) was 3.514. The “fold change (FC)” value (U-87 MG [22]) was 2.121, the log2FC (U-87 MG [23]) was -1.876 and the Activity (LN-229 [24]) was “Active”. It also gave a log2FC [25] of 0.475, a log2FC [26] of 0.839 and a log2FC [27] of -1.4.
